Test results published in PubChem BioAssay AID488992 (Sanford-Burnham Center for Chemical Genomics, 2010).
Activity calls are given as the source filed them.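 The calls were made as follows: active = IC50 below 20 µM; inactive = the rest.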

molecular target: Apelin receptor (Homo sapiens) (UniProt P35414); assay: APJ antagonists, beta-arrestin recruitment, SAR follow-up, cell-based, luminescence, set 3 (AID 488992); details: CHO-K1 AGTRL-1 PathHunter beta-arrestin
Procedure, shortened: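 Assay system: CHO-K1 APJ beta-arrestin complementation cells; reagent: apelin-13 agonist at 10 nM final; dosing: dose-response series; schedule: overnight cell seeding, 90 min compound-agonist exposure at 25 °C; signal: luminescence from beta-gal complementation, read 60 min after detection reagent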

Sequence of Apelin receptor (Homo sapiens) (P35414 whole entry, looked up): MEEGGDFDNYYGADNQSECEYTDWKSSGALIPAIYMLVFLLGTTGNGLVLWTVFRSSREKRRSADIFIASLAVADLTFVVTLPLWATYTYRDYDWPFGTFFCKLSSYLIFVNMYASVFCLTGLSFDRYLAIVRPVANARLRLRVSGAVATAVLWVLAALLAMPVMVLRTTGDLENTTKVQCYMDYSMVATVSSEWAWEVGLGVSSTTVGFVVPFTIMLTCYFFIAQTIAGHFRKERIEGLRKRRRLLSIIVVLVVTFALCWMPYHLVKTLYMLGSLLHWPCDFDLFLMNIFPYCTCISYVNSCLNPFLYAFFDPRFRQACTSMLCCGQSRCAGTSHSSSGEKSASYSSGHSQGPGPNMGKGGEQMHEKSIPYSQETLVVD

IC50, inactive:
COc1cc(CSc2nc(C)cc(C)n2)ccc1OC(=O)c1cccnc1 > 79 µM
Cc1ccnc(SCc2cc(=O)c(OC(=O)C(C)C)co2)n1 > 79 µM
CC(=O)Oc1coc(CSc2nccc(C)n2)cc1=O > 79 µM
Cc1ccnc(SCc2cc(=O)c(OCc3ccc(Cl)c([N+](=O)[O-])c3)co2)n1 > 79 µM
Cc1ccnc(SCc2cc(=O)c(OC(=O)c3ccno3)co2)n1 > 79 µM
COc1cc(CSc2nc(C)cc(C)n2)ccc1OC(=O)c1ccccc1 > 79 µM
COc1cc(CSc2nc(C)cc(C)n2)ccc1OC(=O)c1ccc([N+](=O)[O-])cc1 > 79 µM
Cc1ccnc(SCc2cc(=O)c(OC(=O)c3ccc([N+](=O)[O-])o3)co2)n1 > 79 µM
O=C(Nc1ccc(CSc2ncccn2)cc1)c1ccccc1 > 79 µM
Cc1ccnc(SCc2cc(=O)c(OC(=O)C(C)(C)C)co2)n1 > 79 µM
